Entries after “also recorded” stand apart in the source; their conditions may differ. Like-named read-outs stand apart in the source and are kept apart here. One block for each compound: values may come before it.
Legend:
[1] = molecular target: T1, hIP6K2 (Homo sapiens, UniProt Q9UHH9); assay: hIP6K2 Adapta TR-FRET kinase assay; format: biochemical; conditions: for fold higher IC50 against hIP6K2 compared to 5: relative to compound 5; for fold higher IC50 against hIP6K2 compared to 3: relative to compound 3
T1 sequence (Q9UHH9 1-426): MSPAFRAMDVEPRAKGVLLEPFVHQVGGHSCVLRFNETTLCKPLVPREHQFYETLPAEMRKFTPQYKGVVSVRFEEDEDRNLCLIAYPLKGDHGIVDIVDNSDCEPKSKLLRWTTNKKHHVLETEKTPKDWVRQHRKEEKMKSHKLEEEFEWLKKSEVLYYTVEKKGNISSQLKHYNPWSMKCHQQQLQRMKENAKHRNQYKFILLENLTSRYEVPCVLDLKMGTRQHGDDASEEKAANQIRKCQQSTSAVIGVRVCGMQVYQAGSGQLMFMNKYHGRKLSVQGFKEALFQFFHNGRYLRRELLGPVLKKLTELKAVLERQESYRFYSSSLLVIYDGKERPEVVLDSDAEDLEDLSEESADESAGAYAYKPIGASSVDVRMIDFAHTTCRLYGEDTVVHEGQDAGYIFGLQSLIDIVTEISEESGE

[2] = tested on: IP6K / IPMK activity (InsP7, InsP5, InsP6 levels) in HCT116 cells; format: cell-based, human
[3] = molecular target: hIPMK (Homo sapiens, UniProt Q8NFU5); assay: hIPMK Adapta TR-FRET kinase assay; format: biochemical; conditions: for fold higher IC50 (reduction in inhibitory activity) against hIPMK compared to 2: relative to compound 2
[4] = tested on: AKT activity in 3T3-L1 preadipocytes; assay: AKT activity; format: cell-based; conditions: 3 h
Procedure, shortened: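 Lysates were made in ice-cold Tris-HCl pH 7.4/NaCl/1% Triton X-100 with protease-phosphatase inhibitors and cleared at 4 °C. Blots of 20 µg protein were probed for p-AKT T308 and total AKT. Ratios were normalized to the per-gel sum; n=3, Dunnett ANOVA vs DMSO.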

[5] = tested on: AKT activity in HCT116 cells; assay: AKT activity; format: cell-based, human; conditions: 3 h
Procedure, shortened: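 HCT116 cells, 1 day post-confluent, were exposed 3 h to 10 µM TNP, 2.5 µM test compound or DMSO vehicle (0.1% final). Cells were PBS-washed and lysed in cold Tris-HCl pH 7.4 buffer with 1% Triton X-100 plus protease-phosphatase inhibitors. Blots of 20 µg protein were probed for T308 p-AKT and total AKT. The p-AKT/total ratio was normalized to the gel sum; means ± standard errors, n=5, Dunnett ANOVA.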

[6] = tested on: IP6K; conditions: prior report; cited from earlier work
[7] = cited from earlier work
[8] = tested on: IP6K activity (InsP levels) in HEK293 cells; assay: HPLC analysis of InsP5, InsP6 and InsP7 levels in HEK293 cells; format: cell-based; conditions: HEK293, 2.5 µM, 3.5 h
Procedure, shortened: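 HEK293 cells were labeled with [³H]inositol (20 µCi/ml), then treated 3.5 h with 2.5 µM test compound in DMSO (0.1% final) or vehicle. Cells were quenched with perchloric acid, and extracted [³H]InsP5, InsP6 and InsP7 were resolved by CarboPac HPLC. Values are means ± standard errors, n=3; one-way ANOVA (Dunnett) vs DMSO control.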

Chain of hIPMK (Q8NFU5 whole entry): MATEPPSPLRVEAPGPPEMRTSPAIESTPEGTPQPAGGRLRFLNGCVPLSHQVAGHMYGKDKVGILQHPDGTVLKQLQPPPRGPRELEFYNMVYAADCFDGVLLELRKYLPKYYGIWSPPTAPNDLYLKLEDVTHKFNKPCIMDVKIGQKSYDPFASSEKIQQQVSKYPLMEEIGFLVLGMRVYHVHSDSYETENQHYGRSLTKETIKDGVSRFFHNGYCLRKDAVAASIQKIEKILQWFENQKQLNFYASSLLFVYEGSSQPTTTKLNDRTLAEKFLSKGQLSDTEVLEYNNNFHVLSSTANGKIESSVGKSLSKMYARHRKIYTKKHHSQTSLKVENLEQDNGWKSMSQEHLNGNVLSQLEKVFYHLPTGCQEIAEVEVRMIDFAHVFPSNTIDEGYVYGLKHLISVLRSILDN

fold higher IC50 against hIP6K2 compared to 2 ([1]; relative to compound 2): 10 fold
Structure (SMILES): O=c1cc(-c2ccc(O)cc2)oc2cc(O)cc(O)c12 [Compound 5, Apigenin]

fold higher IC50 against hIP6K2 compared to 5 [1]: 3 fold
Structure (SMILES): COc1cc(O)c2c(=O)cc(-c3ccc(O)cc3)oc2c1 [Compound 10, Genkwanin]

fold higher IC50 against hIP6K2 compared to 2 ([1]; relative to compound 2): 2.6 fold | fold increase in selectivity for hIP6K2 (vs hIPMK) compared to 2 ([1]; relative to compound 2): 2.4 fold | fold higher IC50 (reduction in inhibitory activity) against hIPMK compared to 2 [3]: 6 fold
Structure (SMILES): COc1cc(O)c2c(=O)c(O)c(-c3ccc(O)c(O)c3)oc2c1 [Compound 11, Rhamnetin]
effect on InsP5 levels ([2]; HCT116, 2.5 µM, 3.5 hr): not significantly affected | effect on InsP6 levels ([2]; HCT116, 2.5 µM, 3.5 hr): not significantly affected | effect on InsP7 synthesis / levels ([2]; HCT116, 2.5 µM, 3.5 hr): inability of 11 to reduce InsP7

Structure (SMILES): O=[N+]([O-])c1ccc(CNc2nc(NCc3cccc(C(F)(F)F)c3)nc3[nH]cnc23)cc1 [TNP, N2-(m-(trifluoromethyl)benzyl) N6-(p-nitrobenzyl)purine, reference compound]
effect upon AKT activity (p-AKT T308 / total AKT) ([4]; 3T3-L1, 1 µM TNP): increased | effect upon AKT activity (p-AKT T308 / total AKT) ([5]; HCT116, 10 µM TNP): did not affect AKT activity

fold higher IC50 against hIP6K2 compared to 2 ([1]; relative to compound 2): 3.6 fold | fold higher IC50 (reduction in inhibitory activity) against hIPMK compared to 2 [3]: 2 fold
Structure (SMILES): O=c1c(O)c(-c2ccc(O)cc2)oc2cc(O)cc(O)c12 [Compound 4, Kaempferol]
effect on InsP5 levels ([2]; HCT116, 2.5 µM, 3.5 hr): not significantly affected | effect on InsP6 levels ([2]; HCT116, 2.5 µM, 3.5 hr): not significantly affected | effect on InsP7 synthesis / levels ([2]; HCT116, 2.5 µM, 3.5 hr): inhibited InsP7 synthesis

Structure (SMILES): COc1cc(-c2oc3cc(O)cc(O)c3c(=O)c2O)ccc1O [Compound 6, Isorhamnetin]
effect on InsP5 levels ([2]; HCT116, 2.5 µM, 3.5 hr): not significantly affected | effect on InsP6 levels ([2]; HCT116, 2.5 µM, 3.5 hr): not significantly affected | effect on InsP7 synthesis / levels ([2]; HCT116, 2.5 µM, 3.5 hr): inhibited InsP7 synthesis

Structure (SMILES): O=c1c(O)c(-c2cc(O)c(O)c(O)c2)oc2cc(O)cc(O)c12 [Compound 1, Myricetin]
effect on InsP5 levels ([2]; HCT116, 2.5 µM, 3.5 hr): not significantly affected | effect on InsP6 levels ([2]; HCT116, 2.5 µM, 3.5 hr): not significantly affected | effect on InsP7 synthesis / levels ([2]; HCT116, 2.5 µM, 3.5 hr): inhibited InsP7 synthesis; also recorded: only slightly altered InsP7 levels | inhibition of IP6K [6]: inhibitor

Structure (SMILES): O=c1cc(-c2ccc(O)c(O)c2)oc2cccc(O)c12 [Compound 9, 5,3’,4’-Trihydroxyflavone]
fold higher IC50 against hIP6K2 compared to 3 [1]: 6 fold

Structure (SMILES): O=c1c(O)c(-c2ccc(O)c(O)c2)oc2cc(O)cc(O)c12 [Compound 2, Quercetin]
concentration recorded in the human small intestine and colon [7]: 2500 nM | concentration in serum ([7]; even after dietary supplementation): ≤ 1000 nM | effect on InsP7 synthesis / levels ([2]; HCT116, 2.5 µM, 3.5 hr): inhibited InsP7 synthesis | effect on InsP5 ([2]; HCT116, 2.5 µM, time course): without significantly impacting | effect on InsP6 ([2]; HCT116, 2.5 µM, time course): without significantly impacting | reduction of InsP7 levels ([2]; HCT116, 2.5 µM, time course): 50 – 70% | time of greatest diminution in cellular InsP7 content ([2]; HCT116, 2.5 µM, time course): 30 min | total DPM of InsP7 peak ([2]; HCT116, 10 μM, 3.5 h, representative HPLC, control 2160): 195 DPM | total DPM of InsP5 peak ([2]; HCT116, 10 μM, 3.5 h, representative HPLC, control 14677): 10,989 DPM | total DPM of InsP6 peak ([2]; HCT116, 10 μM, 3.5 h, representative HPLC, control 36,327): 39521 DPM | effect on InsP6 levels ([2]; HCT116, 10 µM, 3.5 hr): not affected | reduction of InsP5 levels ([2]; HCT116, 10 µM, 3.5 hr): approx. 25% | effect on InsP7 levels, dose dependence ([2]; HCT116, 1–10 µM, 3.5 hr): dose-dependent reductions in InsP7 levels | effect on InsP5 levels [8]: not affected | effect on InsP6 levels [8]: not affected | effect on InsP7 levels [8]: reduced InsP7 levels | inhibition of IP6K [6]: no inhibitory effect was observed | effect upon AKT activity (p-AKT T308 / total AKT) ([4]; 3T3-L1, 2.5 µM): increased | effect upon AKT activity (p-AKT T308 / total AKT) ([5]; HCT116, 2.5 µM): did not observe any statistically-significant effect

Structure (SMILES): COc1ccc(-c2cc(=O)c3c(O)cc(O)cc3o2)cc1O [Compound 7, Diosmetin]
effect on InsP7 synthesis / levels ([2]; HCT116, 2.5 µM, 3.5 hr): inhibited InsP7 synthesis; also recorded: most effective inhibitor of InsP7 levels | effect on InsP5 ([2]; HCT116, 2.5 µM, time course): no effect | effect on InsP6 ([2]; HCT116, 2.5 µM, time course): did not significantly alter | effect on InsP7 synthesis ([2]; HCT116, 2.5 µM, time course): most sustained inhibition of InsP7 synthesis | reduction in IP6K activity ([2]; intact HCT116 cells, 2.5 µM): > 70% | effect on InsP5 levels [8]: not affected | effect on InsP6 levels [8]: not affected | effect on InsP7 levels [8]: reduced InsP7 levels | effect upon AKT activity (p-AKT T308 / total AKT) ([4]; 3T3-L1, 2.5 µM): increased | effect upon AKT activity (p-AKT T308 / total AKT) ([5]; HCT116, 2.5 µM): did not observe any statistically-significant effect

fold higher IC50 against hIP6K2 compared to 2 ([1]; relative to compound 2): 1.9 fold | fold higher IC50 (reduction in inhibitory activity) against hIPMK compared to 2 [3]: 2.4- to 3 fold
Structure (SMILES): O=c1cc(-c2ccc(O)c(O)c2)oc2cc(O)cc(O)c12 [Compound 3, Luteolin]
effect on InsP7 synthesis / levels ([2]; HCT116, 2.5 µM, 3.5 hr): inhibited InsP7 synthesis | effect on InsP5 levels [8]: not affected | effect on InsP6 levels [8]: not affected | effect on InsP7 levels [8]: reduced InsP7 levels | effect upon AKT activity (p-AKT T308 / total AKT) ([4]; 3T3-L1, 2.5 µM): increased | effect upon AKT activity (p-AKT T308 / total AKT) ([5]; HCT116, 2.5 µM): did not observe any statistically-significant effect

Structure (SMILES): O=C1C[C@@H](c2ccc(O)c(O)c2)Oc2cc(O)cc(O)c21 [Compound 16, Eriodictyol]
fold higher IC50 against hIP6K2 compared to 3 [1]: 19 fold | fold loss of activity against hIPMK compared to 3 ([3]; relative to compound 3): > 5.5 fold

fold higher IC50 against hIP6K2 compared to 5 [1]: at least 4 fold
Structure (SMILES): O=C1C[C@@H](c2ccc(O)cc2)Oc2cc(O)cc(O)c21 [Compound 17, Naringenin]

Source: publication PMC6467728 (Journal of medicinal chemistry, 2019)
